Assay results reported in ChEMBL document CHEMBL4715904, “Discovery of an Anion-Dependent Farnesyltransferase Inhibitor from a Phenotypic Screen” (ACS Med Chem Lett, 2021).
Active and inactive are the calls of the source. The calls are words filed in the database; no cut-off is given here.

Key:
[1] = Inhibition of recombinant rat FTase expressed in Escherichia coli using 3H-FPP and biotinylated-DESGPGCMSCKCVLS peptide as substrates incubated for 30 mins by scintillation proximity assay
Procedure, shortened: (§1)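 Cell-free FTase inhibition assay, standard protocol; anion-dependent variants repeated with added anion (dimethylallyl diphosphate at increasing concentrations, or other anions) beyond the standard-protocol level.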

[2] = Inhibition of recombinant rat FTase expressed in Escherichia coli using 3H-FPP and biotinylated-DESGPGCMSCKCVLS peptide as substrates incubated for 30 mins in presence of 5 mM ATP by scintillation proximity assay; procedure, shortened: as §1
[3] = Inhibition of recombinant rat FTase expressed in Escherichia coli using 3H-FPP and biotinylated-DESGPGCMSCKCVLS peptide as substrates incubated for 30 mins in presence of 5 mM phosphate by scintillation proximity assay; procedure, shortened: as §1
[4] = system: Human immunodeficiency virus 1; test: Potentiation of vorinostat-induced reactivation of latent HIV-1 infected in human Jurkat 2C4 cells assessed as increase in HIV-1 transcription incubated for 24 hrs in presence of vorinostat by Steady-Glo luciferase reporter gene assay; format: functional, organism-based; conditions: Human immunodeficiency virus 1, 2C4, 24 h
[5] = system: Human immunodeficiency virus 1; test: Reactivation of latent HIV-1 infected in human Jurkat 2C4 cells assessed as increase in HIV-1 transcription incubated for 24 hrs by Steady-Glo luciferase reporter gene assay; format: functional, organism-based; conditions: for EC50: Human immunodeficiency virus 1, 2C4, 24 h
Procedure, shortened: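 Jurkat 2C4 latent HIV reporter line (minimal provirus, Tat H12L, LTR-driven luciferase); latency reversal measured as increase in luciferase luminescence in cell lysates.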

[6] = Inhibition of recombinant rat FTase expressed in Escherichia coli using 3H-FPP and biotinylated-DESGPGCMSCKCVLS peptide as substrates incubated for 30 mins in presence of 5 mM DMA-PP by scintillation proximity assay; procedure, shortened: as §1
[7] = Inhibition of recombinant rat FTase expressed in Escherichia coli using 3H-FPP and biotinylated-DESGPGCMSCKCVLS peptide as substrates incubated for 30 mins in presence of 5 mM pyrophosphate by scintillation proximity assay; procedure, shortened: as §1
[8] = Inhibition of rat recombinant FTase expressed in Escherichia coli using 3H-FPP and biotinylated-DESGPGCMSCKCVLS peptide as substrates incubated for 30 mins in presence of 5 mM thiosulfate by scintillation proximity assay; procedure, shortened: as §1
[9] = system: Human immunodeficiency virus 1; test: Potentiation of vorinostat-induced reactivation of latent HIV-1 infected in human Jurkat 2C4 cells assessed as increase in HIV-1 transcription incubated for 24 hrs in presence of vorinostat by Steady-Glo luciferase reporter gene assay relative to control; format: functional
[10] = Inhibition of recombinant rat FTase expressed in Escherichia coli using 3H-FPP and biotinylated-DESGPGCMSCKCVLS peptide as substrates incubated for 30 mins in presence of 2 mM DMA-PP by scintillation proximity assay; procedure, shortened: as §1
[11] = Inhibition of recombinant rat FTase expressed in Escherichia coli using 3H-FPP and biotinylated-DESGPGCMSCKCVLS peptide as substrates incubated for 30 mins in presence of 1 mM DMA-PP by scintillation proximity assay; procedure, shortened: as §1
[12] = target: T1, Mitochondrial inner membrane m-AAA protease component AFG3L2 (Homo sapiens, UniProt Q9Y4W6); test: Displacement of (1-(2-aminoethyl)-3,5-dimethyl-1H-pyrazol-4-yl)(4-((1-neopentyl-1H-benzo[d]imidazol-2-yl)methyl)piperazin-1-yl)methanone from AFG3L2 in vorinostat-stimulated human Jurkat 2C4 cells infected with latent HIV-1 by pull-down experiment based competitive binding assay; format: tissue-based
T1 sequence (Q9Y4W6 whole entry): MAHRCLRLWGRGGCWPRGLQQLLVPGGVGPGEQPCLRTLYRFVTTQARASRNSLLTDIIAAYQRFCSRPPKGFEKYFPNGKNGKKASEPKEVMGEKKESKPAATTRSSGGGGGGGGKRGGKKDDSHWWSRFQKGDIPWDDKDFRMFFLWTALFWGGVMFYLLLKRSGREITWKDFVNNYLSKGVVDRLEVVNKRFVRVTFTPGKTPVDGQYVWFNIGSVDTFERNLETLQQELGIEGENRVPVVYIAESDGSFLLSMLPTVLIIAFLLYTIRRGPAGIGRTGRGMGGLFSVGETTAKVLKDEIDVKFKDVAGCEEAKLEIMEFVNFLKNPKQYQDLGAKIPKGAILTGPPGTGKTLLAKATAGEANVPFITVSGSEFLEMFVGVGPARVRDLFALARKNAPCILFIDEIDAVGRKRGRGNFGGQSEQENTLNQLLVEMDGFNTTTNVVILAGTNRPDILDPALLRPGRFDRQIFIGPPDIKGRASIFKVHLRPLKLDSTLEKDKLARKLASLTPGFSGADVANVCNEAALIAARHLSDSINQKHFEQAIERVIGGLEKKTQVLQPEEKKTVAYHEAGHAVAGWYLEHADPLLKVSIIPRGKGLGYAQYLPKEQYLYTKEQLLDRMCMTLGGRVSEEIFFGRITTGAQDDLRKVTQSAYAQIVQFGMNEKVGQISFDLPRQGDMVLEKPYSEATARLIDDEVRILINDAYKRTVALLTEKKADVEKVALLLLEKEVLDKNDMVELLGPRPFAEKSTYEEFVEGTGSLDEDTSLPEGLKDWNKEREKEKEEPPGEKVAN
Procedure, shortened: (§2)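 Affinity matrix made by immobilizing the aminoethyl-linked probe on Sepharose beads at 5.8, 3 and 1.4 mM; beads exposed to lysates of Jurkat 2C4 cells pretreated with vorinostat (250 nM); bound proteins pulled down, with free compound competing for binding.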

[13] = target: T2, NmrA-like family domain-containing protein 1 (Homo sapiens, UniProt Q9HBL8); test: Displacement of (1-(2-aminoethyl)-3,5-dimethyl-1H-pyrazol-4-yl)(4-((1-neopentyl-1H-benzo[d]imidazol-2-yl)methyl)piperazin-1-yl)methanone from NMRAL1 in vorinostat-stimulated human Jurkat 2C4 cells infected with latent HIV-1 by pull-down experiment based competitive binding assay; format: tissue-based; procedure, shortened: as §2
T2 sequence (Q9HBL8 whole entry, the tested form may be a part): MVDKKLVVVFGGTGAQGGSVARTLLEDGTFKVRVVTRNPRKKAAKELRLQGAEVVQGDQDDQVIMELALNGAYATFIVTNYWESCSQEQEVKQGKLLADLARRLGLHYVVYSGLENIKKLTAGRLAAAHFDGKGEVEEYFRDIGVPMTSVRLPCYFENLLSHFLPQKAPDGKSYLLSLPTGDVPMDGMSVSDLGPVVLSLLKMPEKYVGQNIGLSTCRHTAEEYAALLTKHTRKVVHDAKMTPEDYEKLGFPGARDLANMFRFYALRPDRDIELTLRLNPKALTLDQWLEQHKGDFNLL

[14] = target: T3, Protein farnesyltransferase/geranylgeranyltransferase type-1 subunit alpha (Homo sapiens, UniProt P49354); test: Displacement of (1-(2-aminoethyl)-3,5-dimethyl-1H-pyrazol-4-yl)(4-((1-neopentyl-1H-benzo[d]imidazol-2-yl)methyl)piperazin-1-yl)methanone from FNTA in vorinostat-stimulated human Jurkat 2C4 cells infected with latent HIV-1 by pull-down experiment based competitive binding assay
Homo sapiens [15] = species: Homo sapiens; test: Binding affinity to recombinant FTase (unknown origin) assessed as change in melting temperature at 20 uM by TdF assay
[16] = target: T4, Protein farnesyltransferase subunit beta (Homo sapiens, UniProt P49356); test: Displacement of (1-(2-aminoethyl)-3,5-dimethyl-1H-pyrazol-4-yl)(4-((1-neopentyl-1H-benzo[d]imidazol-2-yl)methyl)piperazin-1-yl)methanone from FNTB in vorinostat-stimulated human Jurkat 2C4 cells infected with latent HIV-1 by pull-down experiment based competitive binding assay
T4 sequence (P49356 whole entry): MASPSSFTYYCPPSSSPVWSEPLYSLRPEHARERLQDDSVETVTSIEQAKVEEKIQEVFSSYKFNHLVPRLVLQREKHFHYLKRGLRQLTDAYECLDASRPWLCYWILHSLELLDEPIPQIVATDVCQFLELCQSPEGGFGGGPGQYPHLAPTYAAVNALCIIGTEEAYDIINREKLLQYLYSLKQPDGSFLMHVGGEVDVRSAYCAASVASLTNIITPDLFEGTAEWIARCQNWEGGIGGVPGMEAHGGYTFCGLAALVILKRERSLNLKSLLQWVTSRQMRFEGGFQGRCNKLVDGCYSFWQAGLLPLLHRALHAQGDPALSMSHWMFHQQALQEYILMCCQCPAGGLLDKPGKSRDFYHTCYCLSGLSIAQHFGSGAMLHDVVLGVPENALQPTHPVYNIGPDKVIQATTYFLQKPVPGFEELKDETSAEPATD

Homo sapiens [17] = species: Homo sapiens; test: Binding affinity to recombinant FTase (unknown origin) assessed as melting temperature at 20 uM by TdF assay (reference value: 46.2 +/- 0.2 degreeC)
[18] = target: T1, Mitochondrial inner membrane m-AAA protease component AFG3L2; test: Displacement of (4-((1-neopentyl-1H-benzo[d]imidazol-2-yl)methyl)piperazin-1-yl)(1,3,5-trimethyl-1H-pyrazol-4-yl)methanone from AFG3L2 in vorinostat-stimulated human Jurkat 2C4 cells infected with latent HIV-1 by pull-down experiment based competitive binding assay; format: tissue-based; procedure, shortened: as §2
[19] = target: T3, Protein farnesyltransferase/geranylgeranyltransferase type-1 subunit alpha; test: Displacement of (4-((1-neopentyl-1H-benzo[d]imidazol-2-yl)methyl)piperazin-1-yl)(1,3,5-trimethyl-1H-pyrazol-4-yl)methanone from FNTA in vorinostat-stimulated human Jurkat 2C4 cells infected with latent HIV-1 by pull-down experiment based competitive binding assay; procedure, shortened: as §2
[20] = target: T4, Protein farnesyltransferase subunit beta; test: Displacement of (4-((1-neopentyl-1H-benzo[d]imidazol-2-yl)methyl)piperazin-1-yl)(1,3,5-trimethyl-1H-pyrazol-4-yl)methanone from FNTB in vorinostat-stimulated human Jurkat 2C4 cells infected with latent HIV-1 by pull-down experiment based competitive binding assay; format: tissue-based; procedure, shortened: as §2
[21] = target: T2, NmrA-like family domain-containing protein 1; test: Displacement of (4-((1-neopentyl-1H-benzo[d]imidazol-2-yl)methyl)piperazin-1-yl)(1,3,5-trimethyl-1H-pyrazol-4-yl)methanone from NMRAL1 in vorinostat-stimulated human Jurkat 2C4 cells infected with latent HIV-1 by pull-down experiment based competitive binding assay; format: tissue-based; procedure, shortened: as §2

| IC50 [1] [nM] | IC50 [2] [nM] | IC50 [3] [nM] | EC50 [4] [nM] | IC50 [6] [nM] | IC50 [7] [nM] | IC50 [8] [nM] | IC50 [10] [nM] | IC50 [11] [nM] | EC50 [5] [nM] | ΔTm (Homo sapiens [15]) [°C] | Structure (SMILES) | Activity [9] [%] | also measured |
| --- | --- | --- | --- | --- | --- | --- | --- | --- | --- | --- | --- | --- | --- |
| 50 | 50 | 70 | 170 | 70 | 70 | 50 | 100 | 40 | – | – | N#Cc1ccc(Cn2cncc2CN2CCN(c3cccc(Cl)c3)C(=O)C2)cc1 [L-778123 FREE BASE] | 100 | Activity [5]: Active |
| ≥ 20000 | 250 | 1300 | 340 | 500 | 2500 | 2100 | 900 | 1000 | > 8000 | 4.2 | Cc1nn(C)c(C)c1C(=O)N1CCN(Cc2nc3ccccc3n2CC(C)(C)C)CC1 | 100 | Kd [12]: 19000 nM; Kd [13]: 19000 nM; Kd [14]: 340 nM; Kd [16]: 475 nM; Tm (Homo sapiens [17]): 50.4 °C |
| – | – | – | 1100 | – | – | – | – | – | > 8000 | – | CC(=O)NCCn1nc(C)c(C(=O)N2CCN(Cc3nc4ccccc4n3CC(C)(C)C)CC2)c1C | – | – |
| – | > 40000 | > 40000 | > 8000 | – | > 40000 | > 40000 | – | – | > 8000 | 2 | CCn1c(CN2CCN(C(=O)c3c(C)nn(C)c3C)CC2)nc2ccccc21 | – | inhibition [18]: inactive; inhibition [19]: inactive; inhibition [20]: inactive; inhibition [21]: inactive |
